Test results reported in ChEMBL document CHEMBL1629527, “In vitro antifungal activities of bis(alkylpyridinium)alkane compounds against pathogenic yeasts and molds” (Antimicrob Agents Chemother, 2010).

What was measured:
Lichtheimia corymbifera [1] = assay: Antifungal activity against Absidia corymbifera 04-200170 after 24 to 72 hrs by broth microdilution method; assay type: functional
Method in brief: (§1)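 Broth microdilution MIC per CLSI M27-A3 (yeasts) or M38-A2 (molds). RPMI 1640 with L-glutamine, without bicarbonate, buffered to pH 7.0 with 0.165 M MOPS. Final test range for the compounds was 0.175–87.5 μM. Incubation at 35°C with visual reading at 24–72 h. MIC was the lowest concentration giving 100% inhibition versus the growth control (azoles 50% or 100%, by organism). Each isolate was run in duplicate in two independent experiments.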

Lomentospora prolificans [2] = assay: Antifungal activity against Scedosporium prolificans 05-203060 after 48 to 72 hrs; assay type: functional
Method in brief: (§2)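 CLSI M38-A2 broth microdilution for molds in RPMI 1640 with L-glutamine and no bicarbonate, buffered with 0.165 M MOPS to pH 7.0. Compounds were dissolved in water and tested at 0.175–87.5 μM final, 35°C, up to 7 days. MIC was read visually as 100% inhibition versus growth control. For MFC, clear wells were plated on SDA and the lowest concentration with no colonies taken. Each isolate was run in duplicate, two independent experiments.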

Candida parapsilosis [3] = assay: Antifungal activity against Candida parapsilosis ATCC 22019 after 48 to 72 hrs; assay type: functional; conditions: Lodderomyces parapsilosis
Method in brief: (§3)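 MFC: after the MIC read, 30-μl aliquots from each well without visible growth were plated onto Sabouraud dextrose agar and incubated at 35°C. Reading was at 48–72 h for yeasts and up to 7 days for molds. MFC was the lowest concentration with no colonies.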

Aspergillus terreus [4] = assay: Antifungal activity against Aspergillus terreus 05-202844 after 24 to 72 hrs by broth microdilution method; assay type: functional; method in brief: as §1
Fusarium solani [5] = assay: Antifungal activity against Fusarium solani 04-203102 after 24 to 72 hrs by broth microdilution method; assay type: functional
Method in brief: (§4)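 Mold isolates subcultured on potato dextrose agar, then tested by CLSI M38-A2 broth microdilution in RPMI 1640 (L-glutamine, no bicarbonate) buffered to pH 7.0 with 0.165 M MOPS. Compounds were dissolved in water and tested at a final 0.175–87.5 μM. Plates were incubated at 35°C. MIC was read visually as the lowest concentration giving 100% inhibition versus the growth control. Each isolate was run in duplicate in two independent experiments.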

Scedosporium apiospermum [6] = assay: Antifungal activity against Scedosporium apiospermum 05-203100 after 24 to 72 hrs by broth microdilution method; assay type: functional; method in brief: as §4
Candida parapsilosis [7] = assay: Antifungal activity against Candida parapsilosis 04-202398 after 24 to 72 hrs by broth microdilution method; assay type: functional; conditions: Lodderomyces parapsilosis; method in brief: as §1
Candida tropicalis = assay: Antifungal activity against Candida tropicalis 04-202361 after 24 to 72 hrs by broth microdilution method; assay type: functional; method in brief: as §1
Aspergillus fumigatus [8] = assay: Antifungal activity against Aspergillus fumigatus ATCC 204305 after 24 to 72 hrs by broth microdilution method; assay type: functional; method in brief: as §1
Nakaseomyces glabratus [9] = assay: Antifungal activity against Candida glabrata 04-202345 after 24 to 72 hrs by broth microdilution method; assay type: functional; method in brief: as §1
Aspergillus terreus [10] = assay: Antifungal activity against Aspergillus terreus 05-202844 after 48 to 72 hrs; assay type: functional; method in brief: as §3
Lomentospora prolificans [11] = assay: Antifungal activity against Scedosporium prolificans 05-203060 after 24 to 72 hrs by broth microdilution method; assay type: functional; method in brief: as §4
Pichia kudriavzevii [12] = assay: Antifungal activity against Candida krusei ATCC 9258 after 24 to 72 hrs by broth microdilution method; assay type: functional; method in brief: as §1
[13] = test system: Cryptococcus gattii species complex; assay: Antifungal activity against Cryptococcus gattii 05-200122 after 24 to 72 hrs by broth microdilution method; assay type: functional, Cryptococcus bacillisporus; method in brief: as §1
Cryptococcus neoformans [14] = assay: Antifungal activity against Cryptococcus neoformans ATCC 90112 after 24 to 72 hrs by broth microdilution method; assay type: functional; method in brief: as §1
Candida parapsilosis [15] = assay: Antifungal activity against Candida parapsilosis ATCC 22019 after 24 to 72 hrs by broth microdilution method; assay type: functional; conditions: Lodderomyces parapsilosis; method in brief: as §1
Candida albicans [16] = assay: Antifungal activity against Candida albicans ATCC 10231 after 24 to 72 hrs by broth microdilution method; assay type: functional; method in brief: as §1
Aspergillus flavus [17] = assay: Antifungal activity against Aspergillus flavus ATCC 204304 after 24 to 72 hrs by broth microdilution method; assay type: functional; method in brief: as §1
[18] = Antifungal activity against Exophiala jeanselmei 03-200268 after 24 to 72 hrs by broth microdilution method; assay type: functional; method in brief: as §1
[19] = test system: Cunninghamella bertholletiae; assay: Antifungal activity against Cunninghamella bertholletiae 99-12187 after 24 to 72 hrs by broth microdilution method; assay type: functional; method in brief: as §1
Rhizopus arrhizus [20] = assay: Antifungal activity against Rhizopus oryzae 05-203111 after 24 to 72 hrs by broth microdilution method; assay type: functional; method in brief: as §4
Exophiala spinifera [21] = assay: Antifungal activity against Exophiala spinifera 03-200803 after 24 to 72 hrs by broth microdilution method; assay type: functional; method in brief: as §4
Exophiala spinifera [22] = assay: Antifungal activity against Exophiala spinifera 03-200803 after 48 to 72 hrs; assay type: functional; method in brief: as §2
Pichia kudriavzevii [23] = assay: Antifungal activity against Candida krusei 04-202328 after 24 to 72 hrs by broth microdilution method; assay type: functional; method in brief: as §1
Cryptococcus neoformans [24] = assay: Antifungal activity against Cryptococcus neoformans 05-202523 after 24 to 72 hrs by broth microdilution method; assay type: functional; method in brief: as §1
Aspergillus flavus [25] = assay: Antifungal activity against Aspergillus flavus 05-203758 after 24 to 72 hrs by broth microdilution method; assay type: functional; method in brief: as §1
Candida albicans [26] = assay: Antifungal activity against Candida albicans ATCC 90028 after 24 to 72 hrs by broth microdilution method; assay type: functional; method in brief: as §1
[27] = Antifungal activity against Exophiala jeanselmei 03-200268 after 48 to 72 hrs; assay type: functional; method in brief: as §2
Rhizopus arrhizus [28] = assay: Antifungal activity against Rhizopus oryzae 05-203111 after 48 to 72 hrs; assay type: functional
Method in brief: (§5)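 After the broth microdilution MIC read, suspension from every well without visible growth was plated onto Sabouraud dextrose agar and incubated at 35°C, up to 7 days for molds. MFC was taken as the lowest drug concentration with no colonies.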

Aspergillus fumigatus [29] = assay: Antifungal activity against Aspergillus fumigatus 05-203114 after 24 to 72 hrs by broth microdilution method; assay type: functional; method in brief: as §1
[30] = Antifungal activity against Paecilomyces lilacinus 05-200601 after 24 to 72 hrs by broth microdilution method; assay type: functional; conditions: Purpureocillium lilacinum; method in brief: as §4
Pichia kudriavzevii [31] = assay: Antifungal activity against Candida krusei ATCC 6258 after 24 to 72 hrs by broth microdilution method; assay type: functional; method in brief: as §1
Aspergillus flavus [32] = assay: Antifungal activity against Aspergillus flavus ATCC 204304 after 48 to 72 hrs; assay type: functional; method in brief: as §3
Fusarium solani [33] = assay: Antifungal activity against Fusarium solani 04-203102 after 48 to 72 hrs; assay type: functional; method in brief: as §5
Candida parapsilosis [34] = assay: Antifungal activity against Candida parapsilosis 04-202398 after 48 to 72 hrs; assay type: functional; conditions: Lodderomyces parapsilosis
Method in brief: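 CLSI M27-A3 broth microdilution for yeasts in RPMI 1640 with L-glutamine and no bicarbonate, buffered with 0.165 M MOPS to pH 7.0. Compounds were dissolved in water and tested at 0.175–87.5 μM final, 35°C. MIC was read visually at 24–72 h as 100% inhibition versus growth control. For MFC, 30 μl from clear wells went onto SDA at 35°C for 48–72 h, reading the lowest concentration without colonies. Duplicates, two independent runs.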

Cryptococcus neoformans [35] = assay: Antifungal activity against Cryptococcus neoformans ATCC 90112 after 48 to 72 hrs; assay type: functional; method in brief: as §3
Aspergillus fumigatus [36] = assay: Antifungal activity against Aspergillus fumigatus ATCC 204305 after 48 to 72 hrs; assay type: functional; method in brief: as §2
[37] = test system: Cunninghamella bertholletiae; assay: Antifungal activity against Cunninghamella bertholletiae 99-12187 after 48 to 72 hrs; assay type: functional; conditions: in the assay text read “for up to 7 days” for “after 48 to 72 hrs”; method in brief: as §3
Cryptococcus neoformans [38] = assay: Antifungal activity against Cryptococcus neoformans 05-202523 after 48 to 72 hrs; assay type: functional; method in brief: as §3
Aspergillus fumigatus [39] = assay: Antifungal activity against Aspergillus fumigatus 05-203114 after 48 to 72 hrs; assay type: functional; method in brief: as §2
Lichtheimia corymbifera [40] = assay: Antifungal activity against Absidia corymbifera 04-200170 after 48 to 72 hrs; assay type: functional; method in brief: as §2
Nakaseomyces glabratus [41] = assay: Antifungal activity against Candida glabrata 04-202345 after 48 to 72 hrs; assay type: functional; method in brief: as §3
Scedosporium apiospermum [42] = assay: Antifungal activity against Scedosporium apiospermum 05-203100 after 48 to 72 hrs; assay type: functional; conditions: in the assay text read “for up to 7 days” for “after 48 to 72 hrs”; method in brief: as §5

| SMILES | MIC (Lichtheimia corymbifera [1]) [mg/L] | MIC (Aspergillus terreus [4]) [mg/L] | MIC (Fusarium solani [5]) [mg/L] | MIC (Scedosporium apiospermum [6]) [mg/L] | MIC (Candida parapsilosis [7]) [mg/L] | MIC (Candida tropicalis) [mg/L] | MIC (Aspergillus fumigatus [8]) [mg/L] | MIC (Nakaseomyces glabratus [9]) [mg/L] | MIC (Lomentospora prolificans [11]) [mg/L] | MIC [13] [mg/L] | MIC (Cryptococcus neoformans [14]) [mg/L] | MIC (Candida parapsilosis [15]) [mg/L] | MIC (Candida albicans [16]) [mg/L] | MIC (Aspergillus flavus [17]) [mg/L] | MIC [18] [mg/L] | MIC [19] [mg/L] | MIC (Rhizopus arrhizus [20]) [mg/L] | MIC (Exophiala spinifera [21]) [mg/L] | MIC (Pichia kudriavzevii [23]) [mg/L] | MIC (Cryptococcus neoformans [24]) [mg/L] | also measured |
| --- | --- | --- | --- | --- | --- | --- | --- | --- | --- | --- | --- | --- | --- | --- | --- | --- | --- | --- | --- | --- | --- |
| CCCCCc1cccc[n+]1CCCCCCCCCCCC[n+]1ccccc1CCCCC.[Cl-].[Cl-] | > 47.3 | 0.74 | 23.7 | 1.48 | 47.3 | 0.74 | > 47.3 | 0.37 | 1.48 | 1.48 | 5.9 | 0.74 | 1.48 | > 47.3 | 0.74 | 47.3 | 2.96 | 0.37 | 23.7 | 47.3 | MFC (Lomentospora prolificans [2]): 5.9 mg/L; MFC (Candida parapsilosis [3]): 1.48 mg/L; MFC (Aspergillus terreus [10]): 1.48 mg/L; MIC (Pichia kudriavzevii [12]): 23.7 mg/L; MFC (Exophiala spinifera [22]): 0.74 mg/L; MIC (Aspergillus flavus [25]): > 47.3 mg/L; MIC (Candida albicans [26]): 1.48 mg/L; MFC [27]: 2.96 mg/L; MFC (Rhizopus arrhizus [28]): 5.9 mg/L; MIC (Aspergillus fumigatus [29]): > 47.3 mg/L; MIC [30]: > 47.3 mg/L; MIC (Pichia kudriavzevii [31]): 23.7 mg/L |
| CCCCC(CCCC)c1cc[n+](CCCCCCCCCCCC[n+]2ccc(C(CCCC)CCCC)c(C)c2)cc1C.[Cl-].[Cl-] | 29.8 | 3.7 | 29.8 | 1.86 | 14.9 | 1.86 | 14.9 | 1.86 | 3.7 | 1.86 | 1.86 | 1.86 | 1.86 | 14.9 | 3.7 | 14.9 | 3.7 | 1.86 | 3.7 | 3.7 | MFC (Aspergillus flavus [32]): 59.7 mg/L; MFC (Fusarium solani [33]): 59.7 mg/L; MFC (Candida parapsilosis [34]): 29.8 mg/L; MFC (Cryptococcus neoformans [35]): 3.7 mg/L; MFC (Aspergillus terreus [10]): 14.9 mg/L; MFC (Aspergillus fumigatus [36]): 29.8 mg/L; MFC [37]: 29.8 mg/L; MFC (Cryptococcus neoformans [38]): 7.5 mg/L; MFC (Aspergillus fumigatus [39]): 59.7 mg/L; MFC (Lichtheimia corymbifera [40]): 59.7 mg/L; MIC (Aspergillus flavus [25]): 59.7 mg/L; MIC (Candida albicans [26]): 1.86 mg/L; MIC (Aspergillus fumigatus [29]): 14.9 mg/L; MIC [30]: 59.7 mg/L; MIC (Pichia kudriavzevii [31]): 3.7 mg/L |
| CC(C)(C)CCc1cc[n+](CCCCCCCCCCCC[n+]2ccc(CCC(C)(C)C)cc2)cc1.[Cl-].[Cl-] | > 50.7 | 50.7 | > 50.7 | 6.3 | 50.7 | 1.58 | > 50.7 | 0.79 | 1.58 | 1.58 | 1.58 | 1.58 | 3.2 | > 50.7 | 1.58 | > 50.7 | 6.3 | 0.79 | 25.3 | 25.3 | MFC (Lomentospora prolificans [2]): 12.7 mg/L; MFC (Candida parapsilosis [3]): 3.2 mg/L; MFC (Nakaseomyces glabratus [41]): 1.58 mg/L; MFC (Cryptococcus neoformans [38]): 50.7 mg/L; MIC (Aspergillus flavus [25]): > 50.7 mg/L; MIC (Candida albicans [26]): 3.2 mg/L; MFC [27]: 3.2 mg/L; MFC (Rhizopus arrhizus [28]): 25.3 mg/L; MIC (Aspergillus fumigatus [29]): > 50.7 mg/L; MFC (Scedosporium apiospermum [42]): 12.7 mg/L; MIC [30]: > 50.7 mg/L; MIC (Pichia kudriavzevii [31]): 25.3 mg/L |
